Test results reported in ChEMBL document CHEMBL4138126, “Synthesis, antiproliferative, anti-tubulin activity, and docking study of new 1,2,4-triazoles as potential combretastatin analogues” (Eur J Med Chem, 2017).

Legend:
HepG2 = experiment: Cytotoxicity in human HepG2 cells assessed as reduction in cell viability incubated for 48 hrs by MTT assay; assay type: functional, cell-based; conditions: HepG2, 48 h
In short: (§1)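 HepG2 and HL60 (ATCC) grown in DMEM with 10% FBS, 2 mM L-glutamine, penicillin/streptomycin, amphotericin B at 37 °C, 5% CO2. Samples dissolved in DMSO, diluted thousandfold in assay. Cells seeded in serum-free medium, treated with serial concentrations 48 h; MTT 4 h, formazan dissolved in acidified isopropanol, A570. Triplicates averaged; viability relative to untreated/vehicle control.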

HL-60 = experiment: Cytotoxicity in human HL60 cells assessed as reduction in cell viability incubated for 48 hrs by MTT assay; assay type: functional, cell-based; conditions: HL-60, 48 h; in short: as §1
CCRF-CEM = experiment: Growth inhibition of human CCRF-CEM cells assessed as cell growth at 10 uM after 48 hrs by sulforhodamine B assay; assay type: functional; conditions: read-out: Activity
In short: (§2)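 NCI 60-cell-line panel screen (nine cancer types). Compounds added at single concentration 10^-5 M, cultures incubated 48 h; growth inhibition percentages reported.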

RPMI-8226 = experiment: Growth inhibition of human RPMI8226 cells assessed as cell growth at 10 uM after 48 hrs by sulforhodamine B assay; assay type: functional; conditions: RPMI-8226, 48 h, read-out: Activity; in short: as §2
A549 = experiment: Growth inhibition of human A549/ATCC cells assessed as cell growth at 10 uM after 48 hrs by sulforhodamine B assay; assay type: functional; conditions: A549, 48 h, read-out: Activity; in short: as §2
HOP-92 = experiment: Growth inhibition of human HOP92 cells assessed as cell growth at 10 uM after 48 hrs by sulforhodamine B assay; assay type: functional; conditions: HOP-92, 48 h, read-out: Activity; in short: as §2
NCI-H23 = experiment: Growth inhibition of human NCI-H23 cells assessed as cell growth at 10 uM after 48 hrs by sulforhodamine B assay; assay type: functional; conditions: NCI-H23, 48 h, read-out: Activity; in short: as §2
NCI-H322M = experiment: Growth inhibition of human NCI-H322M cells assessed as cell growth at 10 uM after 48 hrs by sulforhodamine B assay; assay type: functional; conditions: read-out: Activity; in short: as §2
NCI-H460 = experiment: Growth inhibition of human NCI-H460 cells assessed as cell growth at 10 uM after 48 hrs by sulforhodamine B assay; assay type: functional; conditions: NCI-H460, 48 h, read-out: Activity; in short: as §2
HCT-116 = experiment: Growth inhibition of human HCT116 cells assessed as cell growth at 10 uM after 48 hrs by sulforhodamine B assay; assay type: functional; conditions: HCT-116, 48 h, read-out: Activity; in short: as §2
HT-29 = experiment: Growth inhibition of human HT-29 cells assessed as cell growth at 10 uM after 48 hrs by sulforhodamine B assay; assay type: functional; conditions: HT-29, 48 h, read-out: Activity; in short: as §2
SW-620 = experiment: Growth inhibition of human SW620 cells assessed as cell growth at 10 uM after 48 hrs by sulforhodamine B assay; assay type: functional; conditions: SW-620, 48 h, read-out: Activity
In short: (§3)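 NCI 60-cell-line panel from nine tumour types (leukaemia, lung, colon, CNS, melanoma, ovarian, renal, prostate, breast). Each compound was added at one single concentration, and cultures were incubated for 48 h. Results are reported as percent growth inhibition.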

SF-268 = experiment: Growth inhibition of human SF268 cells assessed as cell growth at 10 uM after 48 hrs by sulforhodamine B assay; assay type: functional; conditions: SF-268, 48 h, read-out: Activity; in short: as §2
SF-539 = experiment: Growth inhibition of human SF539 cells assessed as cell growth at 10 uM after 48 hrs by sulforhodamine B assay; assay type: functional; conditions: SF-539, 48 h, read-out: Activity; in short: as §2
SNB-19 = experiment: Growth inhibition of human SNB19 cells assessed as cell growth at 10 uM after 48 hrs by sulforhodamine B assay; assay type: functional; conditions: SNB-19, 48 h, read-out: Activity; in short: as §3
SNB-75 = experiment: Growth inhibition of human SNB75 cells assessed as cell growth at 10 uM after 48 hrs by sulforhodamine B assay; assay type: functional; conditions: SNB-75, 48 h, read-out: Activity; in short: as §3
LOX IMVI = experiment: Growth inhibition of human LOXIMVI cells assessed as cell growth at 10 uM after 48 hrs by sulforhodamine B assay; assay type: functional; conditions: read-out: Activity; in short: as §2
Malme-3M = experiment: Growth inhibition of human MALME-3M cells assessed as cell growth at 10 uM after 48 hrs by sulforhodamine B assay; assay type: functional; conditions: read-out: Activity; in short: as §2
M14 = experiment: Growth inhibition of human M14 cells assessed as cell growth at 10 uM after 48 hrs by sulforhodamine B assay; assay type: functional; conditions: M14, 48 h, read-out: Activity; in short: as §2
SK-MEL-2 = experiment: Growth inhibition of human SK-MEL-2 cells assessed as cell growth at 10 uM after 48 hrs by sulforhodamine B assay; assay type: functional; conditions: SK-MEL-2, 48 h, read-out: Activity; in short: as §2
OVCAR-3 = experiment: Growth inhibition of human OVCAR3 cells assessed as cell growth at 10 uM after 48 hrs by sulforhodamine B assay; assay type: functional; conditions: OVCAR-3, 48 h, read-out: Activity; in short: as §2
OVCAR-4 = experiment: Growth inhibition of human OVCAR4 cells assessed as cell growth at 10 uM after 48 hrs by sulforhodamine B assay; assay type: functional; conditions: OVCAR-4, 48 h, read-out: Activity; in short: as §2
NCI/ADR-RES = experiment: Growth inhibition of human NCI-ADR-RES cells assessed as cell growth at 10 uM after 48 hrs by sulforhodamine B assay; assay type: functional; conditions: read-out: Activity; in short: as §2
A498 = experiment: Growth inhibition of human A498 cells assessed as cell growth at 10 uM after 48 hrs by sulforhodamine B assay; assay type: functional; conditions: A498, 48 h, read-out: Activity; in short: as §2
ACHN = experiment: Growth inhibition of human ACHN cells assessed as cell growth at 10 uM after 48 hrs by sulforhodamine B assay; assay type: functional; conditions: read-out: Activity; in short: as §2
RXF 393 = experiment: Growth inhibition of human RXF393 cells assessed as cell growth at 10 uM after 48 hrs by sulforhodamine B assay; assay type: functional; conditions: RXF 393, 48 h, read-out: Activity; in short: as §2
TK-10 = experiment: Growth inhibition of human TK10 cells assessed as cell growth at 10 uM after 48 hrs by sulforhodamine B assay; assay type: functional; conditions: TK-10, 48 h, read-out: Activity; in short: as §3
UO-31 = experiment: Growth inhibition of human UO31 cells assessed as cell growth at 10 uM after 48 hrs by sulforhodamine B assay; assay type: functional; conditions: UO-31, 48 h, read-out: Activity; in short: as §3
PC-3 = experiment: Growth inhibition of human PC3 cells assessed as cell growth at 10 uM after 48 hrs by sulforhodamine B assay; assay type: functional; conditions: PC-3, 48 h, read-out: Activity; in short: as §2
DU-145 = experiment: Growth inhibition of human DU145 cells assessed as cell growth at 10 uM after 48 hrs by sulforhodamine B assay; assay type: functional; conditions: DU-145, 48 h, read-out: Activity; in short: as §2
MCF7 = experiment: Growth inhibition of human MCF7 cells assessed as cell growth at 10 uM after 48 hrs by sulforhodamine B assay; assay type: functional; conditions: MCF7, 48 h, read-out: Activity; in short: as §2
BT-549 = experiment: Growth inhibition of human BT549 cells assessed as cell growth at 10 uM after 48 hrs by sulforhodamine B assay; assay type: functional; conditions: BT-549, 48 h, read-out: Activity; in short: as §2
T47D = experiment: Growth inhibition of human T47D cells assessed as cell growth at 10 uM after 48 hrs by sulforhodamine B assay; assay type: functional; conditions: read-out: Activity; in short: as §3

SMILES | IC50 (HepG2) [µM] | IC50 (HL-60) [µM] | growth at 10 µM (CCRF-CEM) [%] | growth at 10 µM (RPMI-8226) [%] | growth at 10 µM (A549) [%] | growth at 10 µM (HOP-92) [%] | growth at 10 µM (NCI-H23) [%] | growth at 10 µM (NCI-H322M) [%] | growth at 10 µM (NCI-H460) [%] | growth at 10 µM (HCT-116) [%] | growth at 10 µM (HT-29) [%] | growth at 10 µM (SW-620) [%] | growth at 10 µM (SF-268) [%] | growth at 10 µM (SF-539) [%] | growth at 10 µM (SNB-19) [%] | growth at 10 µM (SNB-75) [%] | growth at 10 µM (LOX IMVI) [%] | growth at 10 µM (Malme-3M) [%] | growth at 10 µM (M14) [%] | growth at 10 µM (SK-MEL-2) [%] | other results
CCOc1ccc(-n2nc(C(=O)NCc3cc(F)cc(F)c3)nc2-c2cc(OC)c(OC)c(OC)c2)cc1 | 1.41 | 0.95 | 85.6 | 47 | 57 | 61.1 | 81.8 | 61.5 | 66.1 | 49.7 | 61.7 | 91.4 | 65.5 | 70.7 | 62.3 | 43.4 | 66.6 | 90.1 | 65.2 | 65.5 | growth at 10 µM (OVCAR-3): 71.2%; growth at 10 µM (OVCAR-4): 65.8%; growth at 10 µM (NCI/ADR-RES): 61.7%; growth at 10 µM (A498): 64.4%; growth at 10 µM (ACHN): 54.4%; growth at 10 µM (RXF 393): 68.6%; growth at 10 µM (TK-10): 79.9%; growth at 10 µM (UO-31): 25.8%; growth at 10 µM (PC-3): 40.2%; growth at 10 µM (DU-145): 86.9%; growth at 10 µM (MCF7): 44.3%; growth at 10 µM (BT-549): 68.7%; growth at 10 µM (T47D): 44.1%
CCOc1ccc(-n2nc(C(=O)Nc3ccc(F)c(F)c3)nc2-c2cc(OC)c(OC)c(OC)c2)cc1 | 31.8 | 17.1 | 44.1 | 12.3 | 62 | 67 | 77.3 | 73 | 77.9 | 51.2 | 74.6 | 89.9 | 84.9 | 96.6 | 86.8 | 74.4 | 66.4 | 86.7 | 70.2 | 78.4 | growth at 10 µM (OVCAR-3): 61%; growth at 10 µM (OVCAR-4): 66.1%; growth at 10 µM (NCI/ADR-RES): 67.5%; growth at 10 µM (A498): 68.9%; growth at 10 µM (ACHN): 64.5%; growth at 10 µM (RXF 393): 84.6%; growth at 10 µM (TK-10): 87.4%; growth at 10 µM (UO-31): 42.6%; growth at 10 µM (PC-3): 47.1%; growth at 10 µM (DU-145): 80%; growth at 10 µM (MCF7): 78.8%; growth at 10 µM (BT-549): 65.5%; growth at 10 µM (T47D): 41.7%
COc1cccc(-n2nc(C(=O)NCc3ccccc3C)nc2-c2cc(OC)c(OC)c(OC)c2)c1 | 3.85 | 89.4 | 104 | 95.7 | 69.2 | 81.8 | 84 | 87.5 | 96.4 | 85.2 | 80.2 | 102 | 85.8 | 87.7 | 83.2 | 31.7 | 78.7 | 94.7 | 86.7 | 78.1 | growth at 10 µM (OVCAR-3): 81%; growth at 10 µM (OVCAR-4): 81.6%; growth at 10 µM (NCI/ADR-RES): 63.1%; growth at 10 µM (A498): 95.9%; growth at 10 µM (ACHN): 90.5%; growth at 10 µM (RXF 393): 109%; growth at 10 µM (TK-10): 73.2%; growth at 10 µM (UO-31): 35.9%; growth at 10 µM (PC-3): 83.2%; growth at 10 µM (DU-145): 94.2%; growth at 10 µM (MCF7): 82.1%; growth at 10 µM (BT-549): 86.2%; growth at 10 µM (T47D): 56.4%
